PubChem BioAssay AID449763 (Sanford-Burnham Center for Chemical Genomics, 2010)
Out of some 330,000 compounds screened, about 1,100 (0.33%) were called active. The entries come from a sample that favours actives as a whole. A number with no mark means an inactive call.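 The calls were made as follows: active = at 10 µM dose, activation of 40% or more, normalized to positive control; inactive = the rest.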

Experiment: activators of apoptotic CHOP UPR arm, primary screen, cell-based, CHO-CHOP luciferase reporter, luminescence, uHTS (AID 449763);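 also: 100% = tunicamycin at 10 µg/mL and 0% = DMSO alone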
Conditions: at 10 µM, hits give high values, percent of tunicamycin response over DMSO baseline
Method in brief: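 measured by = luciferase luminescence | assay system = CHO-CHOP cells, stable luciferase reporter of PERK-eIF2a-CHOP signalling | amount = 500 reporter cells seeded per well | timing = 6 h compound exposure at 37 °C after overnight seeding | controls = positive tunicamycin 10 µg/mL, negative DMSO alone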

| SMILES | activation |
| --- | --- |
| Cc1cc(N2C(=O)C3CCCN3C2c2ccc(Cl)c(Cl)c2)no1 (stereo not given) | -0.781% |
| O=C(O)COc1ccccc1/C=C1\C(=O)NC(=O)N(CCC2=CCCCC2)C1=O | -0.189% |
| COc1cccc(-c2nc3ccc(N4CCN(C)CC4)cc3[nH]2)c1 | -6.37% |
| O=C1NC(=O)N(Cc2ccco2)C(=O)/C1=C\c1ccc(-c2ccc(F)cc2)o1 | 0.772% |
| O=C1NC(=O)N(CCc2ccc(F)cc2)C(=O)/C1=C/C=C/c1ccccc1 | 75.4% (active) |
